Positions count from the first letter of the chain named.
Experiments:
[1] = system: native GlyRs in cultured spinal neurons; assay: Whole-cell patch-clamp of Gly-activated current; type: cell-based, rat; conditions: vs vehicle
Method in brief: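 Spinal cords from postnatal day 0 rats, papain-dissociated (20 U/ml, 37°C, 40 min). Plated at 300,000 cells/ml on poly-d-lysine in MEM/10% FBS, cultured ≥10 d, washed 30 min in external solution. Whole-cell, −60 mV, 20–22°C.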

[2] = biological target: T1, S296A mutant human α1 GlyR (Homo sapiens, UniProt P23415, S324A); assay: cell-based; type: cell-based; conditions: for effect of S296A mutation on cannabinoid-induced potentiation of IGly: cannabinoid 1 μM, EC2 Gly (10 μM), vs wild-type α1
T1 sequence (P23415 29-457 S324A): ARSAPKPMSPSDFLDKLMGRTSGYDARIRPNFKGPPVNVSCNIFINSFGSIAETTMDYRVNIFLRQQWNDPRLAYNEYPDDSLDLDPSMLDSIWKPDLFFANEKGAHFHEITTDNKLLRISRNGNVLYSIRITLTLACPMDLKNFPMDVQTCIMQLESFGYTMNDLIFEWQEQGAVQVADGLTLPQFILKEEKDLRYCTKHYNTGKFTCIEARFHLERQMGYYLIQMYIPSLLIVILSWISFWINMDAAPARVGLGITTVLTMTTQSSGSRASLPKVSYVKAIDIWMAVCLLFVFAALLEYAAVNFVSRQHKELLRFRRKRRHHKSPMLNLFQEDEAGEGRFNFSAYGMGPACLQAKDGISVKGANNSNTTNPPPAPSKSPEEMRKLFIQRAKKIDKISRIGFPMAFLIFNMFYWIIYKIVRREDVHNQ

human α1 GlyR = biological target: T2, human α1 GlyR (Homo sapiens, UniProt P23415); assay: cell-based; type: cell-based; conditions: for efficacy in potentiating IGly relative to AEA: concentration-response, α1 subunit (Fig. 5B)
T2 sequence (P23415 29-457): T1 sequence (P23415 29-457 S324A) with A296S

rat α3 GlyR = biological target: T3, rat α3 GlyR (Rattus norvegicus, UniProt P24524); assay: Whole-cell patch-clamp of IGly in HEK-293 cells expressing α3 GlyRs; type: cell-based; conditions: read-out: EC50 for Gly (concentration-response curve); α3 subunit
T3 sequence (P24524 34-464): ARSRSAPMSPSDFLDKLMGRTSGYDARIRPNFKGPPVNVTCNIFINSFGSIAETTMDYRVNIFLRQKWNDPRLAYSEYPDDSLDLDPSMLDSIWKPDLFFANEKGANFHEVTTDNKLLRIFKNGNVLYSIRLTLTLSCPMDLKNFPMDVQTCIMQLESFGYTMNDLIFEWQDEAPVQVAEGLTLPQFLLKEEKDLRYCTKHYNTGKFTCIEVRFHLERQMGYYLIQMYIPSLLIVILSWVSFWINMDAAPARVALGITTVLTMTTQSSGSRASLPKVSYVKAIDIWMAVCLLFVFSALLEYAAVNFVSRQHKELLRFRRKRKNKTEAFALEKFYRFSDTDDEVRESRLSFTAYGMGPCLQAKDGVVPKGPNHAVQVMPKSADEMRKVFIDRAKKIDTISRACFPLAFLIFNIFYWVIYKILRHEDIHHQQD

rat α2 GlyR = biological target: T4, rat α2 GlyR (Rattus norvegicus, UniProt P22771); assay: Whole-cell patch-clamp of IGly in HEK-293 cells expressing α2 GlyRs; type: cell-based; conditions: read-out: EC50 for Gly (concentration-response curve); α2 subunit
T4 sequence (P22771 28-452): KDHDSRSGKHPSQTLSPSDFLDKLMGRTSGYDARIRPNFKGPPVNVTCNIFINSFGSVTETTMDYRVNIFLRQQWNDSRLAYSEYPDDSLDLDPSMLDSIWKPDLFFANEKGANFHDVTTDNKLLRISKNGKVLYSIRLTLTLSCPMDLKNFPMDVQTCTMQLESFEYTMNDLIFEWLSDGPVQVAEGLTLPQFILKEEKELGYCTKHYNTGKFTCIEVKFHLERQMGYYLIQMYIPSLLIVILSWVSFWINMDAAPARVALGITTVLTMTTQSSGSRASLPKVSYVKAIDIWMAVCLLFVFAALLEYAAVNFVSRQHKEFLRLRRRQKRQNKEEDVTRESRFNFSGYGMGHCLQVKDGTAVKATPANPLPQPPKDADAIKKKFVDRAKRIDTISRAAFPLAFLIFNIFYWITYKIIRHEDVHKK

[3] = HEK293, read-out: inhibition of IGly
[4] = 3 μM coapplied, apparently competitive, parallel rightward shift

Cc1c(C(=O)NN2CCCCC2)nn(-c2ccc(Cl)cc2Cl)c1-c1ccc(I)cc1 [AM251]
effect of antagonist on AEA-induced potentiation of IGly ([1]; antagonist 1 μM): did not significantly alter

C=C(C)[C@@H]1CCC(C)=C[C@H]1c1c(O)cc(CCCCC)cc1O [CBD, cannabidiol]
effect of S296A mutation on cannabinoid-induced potentiation of IGly [2]: significantly reduced

CCCCCC=CCC=CCC=CCC=CCCCC(=O)NCC [Dehydroxyl-AEA, Dehydroxylanandamide]
efficacy in potentiating IGly relative to AEA (human α1 GlyR): reduced efficacy

NCC(=O)O [Gly, glycine]
maximal current density (MCD) (human α1 GlyR): 912 ± 153 pA/pF | EC50 (rat α3 GlyR): 354 ± 29 µM | maximal current density (MCD) [2]: 906 ± 147 pA/pF | EC50 (rat α2 GlyR): 128 ± 10 µM

CCCCCCC(C)(C)c1cc(O)c2c(c1)OC(C)(C)[C@@H]1CC=C(CO)C[C@@H]21 [HU210]
effect of S296A mutation on cannabinoid-induced potentiation of IGly [2]: significantly reduced

CCCCCc1cc(O)c2c(c1)OC(C)(C)[C@@H]1CCC(C)=C[C@@H]21 [THC, Δ^9-tetrahydrocannabinol]
effect of S296A mutation on cannabinoid-induced potentiation of IGly [2]: significantly reduced

Oc1cc2c(cc1O)CN(C(=S)NCCc1ccc(Cl)cc1)CCC2 [capsazepine]
effect of antagonist on AEA-induced potentiation of IGly ([1]; antagonist 2 μM): did not significantly alter

O=C1C[C@@H]2OCC=C3CN4CC[C@]56c7ccccc7N1[C@H]5[C@H]2[C@H]3C[C@H]46 [strychnine]
inhibition at 0.1 µM (human α1 GlyR; [3]): 78 ± 9% | inhibition at 0.1 µM [2, 3]: 81 ± 13%

Desoxyanandamide [Desoxy-AEA]
effect on AEA-induced potentiation of IGly (human α1 GlyR; [4]): inhibited | effect on THC-induced potentiation of IGly (human α1 GlyR; [4]): inhibited | efficacy in potentiating IGly relative to AEA (human α1 GlyR): reduced efficacy

SR144528
effect of antagonist on AEA-induced potentiation of IGly ([1]; antagonist 1 μM): did not significantly alter
